Experimental data from ChEMBL document CHEMBL2346497, “Synthesis of novel cognition enhancers with pyrazolo[5,1-c][1,2,4]benzotriazine core acting at γ-aminobutyric acid type A (GABA(A)) receptor” (Bioorg Med Chem, 2013).
Activity calls are given as the source filed them. No cut-off for these calls is given here.

Key:
[1] = Displacement of [3H]Ro15-1788 from GABA-A receptor benzodiazepine binding site in bovine cerebral cortex membranes after 1 hr; assay type: cell membranes, Bos taurus, Membrane
Mus musculus [2] = experiment: Anticonvulsant activity in CD1 albino mouse assessed as protection against pentylenetetrazole-induced convulsions at 10 mg/kg, po administered 30 mins prior to pentylenetetrazole challenge measured over 30 mins (reference value: 7.1%); assay type: functional
Mus musculus [3] = experiment: Cognitive enhancing effect in CD1 albino mouse assessed as increase in retention latency at 1 to 10 mg/kg, po administered 30 mins prior to testing measured after 24 hrs by passive avoidance test relative to control; assay type: functional, organism-based
In short: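 Step-through passive avoidance in male CD-1 mice (22–24 g). Test drugs were given po, suspended in 1% carboxymethylcellulose at 10 ml/kg, 30 min before the training session. For the antiamnesic arm, scopolamine 1.5 mg/kg was injected immediately after punishment. Retention latency was compared with CMC-treated controls, n = 10–12 mice per group.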

[4] = target: T1, Gamma-aminobutyric acid receptor subunit alpha-5 (Homo sapiens) (UniProt P31644); experiment: Displacement of [3H]Ro15-1788 from recombinant GABA-A alpha5beta2gamma2 receptor benzodiazepine binding site (unknown origin) at 10 uM after 1 hr relative to control
T1 sequence (whole entry): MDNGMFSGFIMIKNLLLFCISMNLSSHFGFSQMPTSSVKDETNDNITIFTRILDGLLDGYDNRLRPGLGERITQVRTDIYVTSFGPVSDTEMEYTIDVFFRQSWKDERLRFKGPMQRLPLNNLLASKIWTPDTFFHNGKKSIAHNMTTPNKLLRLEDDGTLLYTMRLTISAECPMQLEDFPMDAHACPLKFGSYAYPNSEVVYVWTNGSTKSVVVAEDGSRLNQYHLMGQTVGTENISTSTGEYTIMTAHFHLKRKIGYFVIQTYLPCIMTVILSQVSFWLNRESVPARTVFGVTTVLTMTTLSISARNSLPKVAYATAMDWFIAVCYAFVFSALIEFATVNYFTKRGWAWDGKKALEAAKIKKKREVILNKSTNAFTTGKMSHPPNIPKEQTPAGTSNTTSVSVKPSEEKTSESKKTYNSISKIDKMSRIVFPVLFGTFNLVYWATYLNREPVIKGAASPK

Rattus norvegicus = experiment: Procognitive effect in Harlan Wistar rat assessed as exploring time of familiar rat during social investigatory behaviour at 3 mg/kg, po administered 30 mins prior to testing measured for 5 mins by social learning test (reference value: 27.6 secs); assay type: functional

Ki [1]: 24.1 nM
inhibition [4]: 36%
SMILES: Cc1cnn2c1n[n+]([O-])c1ccc(OCc3ccncc3)cc12
Activity (Mus musculus [2]): 0%
Activity (Mus musculus [3]): Active
Time (Rattus norvegicus): 43.2 s
